Data taken from ChEMBL document CHEMBL1123215, “Arginine-vasopressin analogues with high antidiuretic/vasopressor selectivity. Synthesis, biological activity, and receptor binding affinity of arginine-vasopressin analogues with substitutions in positions 1, 2, 4, 7, and 8” (J Med Chem, 1986).
Positions of bridges follow the written chain, without caps; N, C: chain ends. Non-standard residues stand in square brackets, D forms with d. Residues, ends and D or L forms follow the SMILES beside them. NMeA = CN[C@@H](C)C(=O)O; Mpa = O=C(O)CCS; Sar = CNCC(=O)O

Tests used:
Rattus norvegicus [1] = assay: Compound was tested for the antidiuretic activity against hydrated anaesthetized rats, after intravenous injection.; assay type: functional, Urine
How it was run: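 Hydrated, anaesthetized rats given intravenous injection; effect measured as change in urine conductivity, with arginine-vasopressin as standard.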

Rattus norvegicus [2] = assay: Compound was tested for the vasopressor activity against phenoxybenzamine treated rats, after intravenous injection.; assay type: functional
How it was run: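 Pressor response measured in rats pretreated with phenoxybenzamine.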

[3] = Ratio of antidiuretic potency vs vasopressor potency; assay type: functional, Urine
How it was run: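 Antidiuretic potency from urine conductivity change in hydrated anaesthetized rats after i.v. injection, vasopressor potency in phenoxybenzamine-treated rats, arginine-vasopressin as standard; ratio of the two potencies.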

Vasopressin V2 receptor = Vasopressin V2 receptor (Bos taurus, UniProt P48044); assay: Binding affinity against plasma membrane from bovine kidney inner medulla; assay type: tissue-based
Vasopressin V2 receptor, sequence (P48044 whole entry): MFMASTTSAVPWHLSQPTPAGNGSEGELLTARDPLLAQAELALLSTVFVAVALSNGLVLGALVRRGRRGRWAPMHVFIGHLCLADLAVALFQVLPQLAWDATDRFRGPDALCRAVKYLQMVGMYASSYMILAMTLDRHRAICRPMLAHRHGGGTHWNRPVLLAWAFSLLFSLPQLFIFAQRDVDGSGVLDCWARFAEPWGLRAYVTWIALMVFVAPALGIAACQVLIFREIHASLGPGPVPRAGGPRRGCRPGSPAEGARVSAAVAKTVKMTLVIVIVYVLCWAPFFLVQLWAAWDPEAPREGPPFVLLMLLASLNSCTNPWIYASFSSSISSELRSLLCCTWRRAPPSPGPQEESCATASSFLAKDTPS
How it was run: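 Competition binding with [3H]AVP to plasma membranes, 30 min incubation; for rat liver membranes the standard medium included bacitracin (1 mg/mL). Apparent KD and slope factor b from weighted nonlinear least-squares fit of displacement curves to logistic curves; [3H]AVP parameters from direct binding. Mean ±SE of two experiments.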

Vasopressin V1 receptor = Vasopressin V1 receptor (Rattus norvegicus, UniProt P48974+P30560); assay: Binding affinity against plasma membrane from rat liver
How it was run: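 Rat liver plasma membranes, competition against [3H]AVP, 30 min incubation, bacitracin (1 mg/mL) in standard medium. Apparent KD and slope factor b from weighted nonlinear least-squares logistic fit of displacement curves; mean ±SE of two experiments.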

Kd (Vasopressin V2 receptor) | Kd (Vasopressin V1 receptor) | Compound | Potency (Rattus norvegicus [1]) | Potency (Rattus norvegicus [2]) | Ratio [3]
 |  | C[C@@H](C(=O)N[C@@H](CCCN=C(N)N)C(=O)NCC(N)=O)N(C)C(=O)[C@@H]1CSSC[C@H](N)C(=O)N[C@@H](Cc2ccc(O)cc2)C(=O)N[C@@H](Cc2ccccc2)C(=O)N[C@@H](CCC(N)=O)C(=O)N[C@@H](CC(N)=O)C(=O)N1 | 343 IU mg-1 | 10.6 IU mg-1 | 32
9.4 nM | 53 nM | CC(C)[C@H]1NC(=O)[C@H](Cc2ccccc2)NC(=O)[C@@H](Cc2ccc(O)cc2)NC(=O)CCSSC[C@@H](C(=O)N(C)[C@@H](C)C(=O)N[C@@H](CCCN=C(N)N)C(=O)NCC(N)=O)NC(=O)[C@H](CC(N)=O)NC1=O | 103 IU mg-1 | 0.69 IU mg-1 | 150
10 nM | 420 nM | CN(CC(=O)N[C@H](CCCN=C(N)N)C(=O)NCC(N)=O)C(=O)[C@@H]1CSSC[C@H](N)C(=O)N[C@@H](Cc2ccc(O)cc2)C(=O)N[C@@H](Cc2ccccc2)C(=O)N[C@@H](CCC(N)=O)C(=O)N[C@@H](CC(N)=O)C(=O)N1 [listing 1 of 2 here] |  |  | 
 |  | CN(CC(=O)N[C@H](CCCN=C(N)N)C(=O)NCC(N)=O)C(=O)[C@@H]1CSSC[C@H](N)C(=O)N[C@@H](Cc2ccc(O)cc2)C(=O)N[C@@H](Cc2ccccc2)C(=O)N[C@@H](CCC(N)=O)C(=O)N[C@@H](CC(N)=O)C(=O)N1 [listing 2 of 2 here] | 56 IU mg-1 | 0.04 IU mg-1 | 1400
21 nM | 280 nM | C[C@@H](C(=O)N[C@H](CCCN=C(N)N)C(=O)NCC(N)=O)N(C)C(=O)[C@@H]1CSSC[C@H](N)C(=O)N[C@@H](Cc2ccc(O)cc2)C(=O)N[C@@H](Cc2ccccc2)C(=O)N[C@@H](CCC(N)=O)C(=O)N[C@@H](CC(N)=O)C(=O)N1 [listing 1 of 2 here] |  |  | 
 |  | C[C@@H](C(=O)N[C@H](CCCN=C(N)N)C(=O)NCC(N)=O)N(C)C(=O)[C@@H]1CSSC[C@H](N)C(=O)N[C@@H](Cc2ccc(O)cc2)C(=O)N[C@@H](Cc2ccccc2)C(=O)N[C@@H](CCC(N)=O)C(=O)N[C@@H](CC(N)=O)C(=O)N1 [listing 2 of 2 here] | 69 IU mg-1 | 0.11 IU mg-1 | 630
 |  | CN(CC(=O)N[C@@H](CCCN=C(N)N)C(=O)NCC(N)=O)C(=O)[C@@H]1CSSC[C@H](N)C(=O)N[C@@H](Cc2ccc(O)cc2)C(=O)N[C@@H](Cc2ccccc2)C(=O)N[C@@H](CCC(N)=O)C(=O)N[C@@H](CC(N)=O)C(=O)N1 | 188 IU mg-1 | 3.6 IU mg-1 | 52
51 nM | 290 nM | C[C@@H](C(=O)N[C@H](CCCN=C(N)N)C(=O)NCC(N)=O)N(C)C(=O)[C@@H]1CSSCCC(=O)N[C@@H](Cc2ccc(O)cc2)C(=O)N[C@@H](Cc2ccccc2)C(=O)N[C@@H](CCC(N)=O)C(=O)N[C@@H](CC(N)=O)C(=O)N1 [listing 1 of 2 here] |  |  | 
 |  | C[C@@H](C(=O)N[C@H](CCCN=C(N)N)C(=O)NCC(N)=O)N(C)C(=O)[C@@H]1CSSCCC(=O)N[C@@H](Cc2ccc(O)cc2)C(=O)N[C@@H](Cc2ccccc2)C(=O)N[C@@H](CCC(N)=O)C(=O)N[C@@H](CC(N)=O)C(=O)N1 [listing 2 of 2 here] | 368.5 IU mg-1 | 0.07 IU mg-1 | 5260
8.7 nM | 160 nM | CN(CC(=O)N[C@H](CCCN=C(N)N)C(=O)NCC(N)=O)C(=O)[C@@H]1CSSCCC(=O)N[C@@H](Cc2ccc(O)cc2)C(=O)N[C@@H](Cc2ccccc2)C(=O)N[C@@H](CCC(N)=O)C(=O)N[C@@H](CC(N)=O)C(=O)N1 [listing 1 of 2 here] |  |  | 
 |  | CN(CC(=O)N[C@H](CCCN=C(N)N)C(=O)NCC(N)=O)C(=O)[C@@H]1CSSCCC(=O)N[C@@H](Cc2ccc(O)cc2)C(=O)N[C@@H](Cc2ccccc2)C(=O)N[C@@H](CCC(N)=O)C(=O)N[C@@H](CC(N)=O)C(=O)N1 [listing 2 of 2 here] | 214.5 IU mg-1 | 0.01 IU mg-1 | 2145
110 nM | 110 nM | C[C@@H](C(=O)N[C@@H](CCCN=C(N)N)C(=O)NCC(N)=O)N(C)C(=O)[C@@H]1CSSC[C@H](N)C(=O)N[C@@H](Cc2ccccc2)C(=O)N[C@@H](Cc2ccccc2)C(=O)N[C@@H](CCC(N)=O)C(=O)N[C@@H](CC(N)=O)C(=O)N1 (H-CFFQNC[NMeA]RG-NH2; disulfide 1-6) [listing 1 of 2 here] |  |  | 
 |  | C[C@@H](C(=O)N[C@@H](CCCN=C(N)N)C(=O)NCC(N)=O)N(C)C(=O)[C@@H]1CSSC[C@H](N)C(=O)N[C@@H](Cc2ccccc2)C(=O)N[C@@H](Cc2ccccc2)C(=O)N[C@@H](CCC(N)=O)C(=O)N[C@@H](CC(N)=O)C(=O)N1 (H-CFFQNC[NMeA]RG-NH2; disulfide 1-6) [listing 2 of 2 here] | 14.5 IU mg-1 | 0.57 IU mg-1 | 25
44 nM | 170 nM | CN(CC(=O)N[C@@H](CCCNC(=N)N)C(=O)NCC(N)=O)C(=O)[C@@H]1CSSC[C@H](N)C(=O)N[C@@H](Cc2ccccc2)C(=O)N[C@@H](Cc2ccccc2)C(=O)N[C@@H](CCC(N)=O)C(=O)N[C@@H](CC(N)=O)C(=O)N1 (H-CFFQNC[Sar]RG-NH2; disulfide 1-6) |  |  | 
 |  | CN(CC(=O)N[C@@H](CCCN=C(N)N)C(=O)NCC(N)=O)C(=O)[C@@H]1CSSC[C@H](N)C(=O)N[C@@H](Cc2ccccc2)C(=O)N[C@@H](Cc2ccccc2)C(=O)N[C@@H](CCC(N)=O)C(=O)N[C@@H](CC(N)=O)C(=O)N1 (H-CFFQNC[Sar]RG-NH2; disulfide 1-6) | 39.6 IU mg-1 | 0.17 IU mg-1 | 230
33 nM | 310 nM | CC(C)[C@@H]1NC(=O)[C@H](Cc2ccccc2)NC(=O)[C@H](Cc2ccc(O)cc2)NC(=O)[C@@H](N)CSSC[C@@H](C(=O)N(C)[C@@H](C)C(=O)N[C@@H](CCCNC(=N)N)C(=O)NCC(N)=O)NC(=O)[C@H](CC(N)=O)NC1=O (H-CYFVNC[NMeA]RG-NH2; disulfide 1-6) |  |  | 
9.4 nM | 110 nM | CC(C)[C@@H]1NC(=O)[C@H](Cc2ccccc2)NC(=O)[C@H](Cc2ccc(O)cc2)NC(=O)[C@@H](N)CSSC[C@@H](C(=O)N(C)CC(=O)N[C@@H](CCCNC(=N)N)C(=O)NCC(N)=O)NC(=O)[C@H](CC(N)=O)NC1=O (H-CYFVNC[Sar]RG-NH2; disulfide 1-6) |  |  | 
 |  | CC(C)[C@@H]1NC(=O)[C@H](Cc2ccccc2)NC(=O)[C@H](Cc2ccc(O)cc2)NC(=O)[C@@H](N)CSSC[C@@H](C(=O)N(C)CC(=O)N[C@@H](CCCN=C(N)N)C(=O)NCC(N)=O)NC(=O)[C@H](CC(N)=O)NC1=O (H-CYFVNC[Sar]RG-NH2; disulfide 1-6) | 270 IU mg-1 | 34.7 IU mg-1 | 8
1.4 nM | 27 nM | CC(C)[C@@H]1NC(=O)[C@H](Cc2ccccc2)NC(=O)[C@H](Cc2ccc(O)cc2)NC(=O)CCSSC[C@@H](C(=O)N(C)CC(=O)N[C@@H](CCCN=C(N)N)C(=O)NCC(N)=O)NC(=O)[C@H](CC(N)=O)NC1=O ([Mpa]YFVNC[Sar]RG-NH2; disulfide 1-6) [listing 1 of 2 here] |  |  | 
 |  | CC(C)[C@@H]1NC(=O)[C@H](Cc2ccccc2)NC(=O)[C@H](Cc2ccc(O)cc2)NC(=O)CCSSC[C@@H](C(=O)N(C)CC(=O)N[C@@H](CCCN=C(N)N)C(=O)NCC(N)=O)NC(=O)[C@H](CC(N)=O)NC1=O ([Mpa]YFVNC[Sar]RG-NH2; disulfide 1-6) [listing 2 of 2 here] | 552 IU mg-1 | 0.4 IU mg-1 | 1380
 |  | N=C(N)NCCC[C@H](NC(=O)[C@@H]1CCCN1C(=O)[C@@H]1CSSC[C@H](N)C(=O)N[C@@H](Cc2ccc(O)cc2)C(=O)N[C@@H](Cc2ccccc2)C(=O)N[C@@H](CCC(N)=O)C(=O)N[C@@H](CC(N)=O)C(=O)N1)C(=O)NCC(N)=O [VASOPRESSIN] | 323 IU mg-1 |  | 
